Source: ChEMBL document CHEMBL2424574, “Structure-activity relationships and pharmacophore model of a noncompetitive pyrazoline containing class of GluN2C/GluN2D selective antagonists” (J Med Chem, 2013)

Tests used:
Rattus norvegicus [1] = species on record: Rattus norvegicus; assay: Selectivity ratio of IC50 for recombinant rat GluN2B receptor to IC50 for recombinant rat GluN2D receptor
Outline: (§1)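 Rat GluN1 co-expressed with GluN2A, GluN2B or GluN2D in Xenopus oocytes. Two-electrode voltage clamp at −40 mV in 90 NaCl, 1 KCl, 0.5 BaCl2, 0.005 EDTA, 10 HEPES (mM), pH 7.4, 23 °C; final DMSO 0.1–0.05%. IC50s came from Hill fits to averaged composite concentration-response curves (5–24 oocytes, 2–4 frogs). Ratio is GluN2A or GluN2B IC50 over GluN2D IC50.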

[2] = target: Glutamate receptor ionotropic, NMDA 2A (Rattus norvegicus, UniProt P35439+Q00959); assay: Negative allosteric modulation of recombinant rat GluN2A receptor expressed in Xenopus laevis oocytes by two-electrode voltage clamp method; format: cell-based, Oocyte
Sequence of Glutamate receptor ionotropic, NMDA 2A (Q00959 whole entry, one chain of several): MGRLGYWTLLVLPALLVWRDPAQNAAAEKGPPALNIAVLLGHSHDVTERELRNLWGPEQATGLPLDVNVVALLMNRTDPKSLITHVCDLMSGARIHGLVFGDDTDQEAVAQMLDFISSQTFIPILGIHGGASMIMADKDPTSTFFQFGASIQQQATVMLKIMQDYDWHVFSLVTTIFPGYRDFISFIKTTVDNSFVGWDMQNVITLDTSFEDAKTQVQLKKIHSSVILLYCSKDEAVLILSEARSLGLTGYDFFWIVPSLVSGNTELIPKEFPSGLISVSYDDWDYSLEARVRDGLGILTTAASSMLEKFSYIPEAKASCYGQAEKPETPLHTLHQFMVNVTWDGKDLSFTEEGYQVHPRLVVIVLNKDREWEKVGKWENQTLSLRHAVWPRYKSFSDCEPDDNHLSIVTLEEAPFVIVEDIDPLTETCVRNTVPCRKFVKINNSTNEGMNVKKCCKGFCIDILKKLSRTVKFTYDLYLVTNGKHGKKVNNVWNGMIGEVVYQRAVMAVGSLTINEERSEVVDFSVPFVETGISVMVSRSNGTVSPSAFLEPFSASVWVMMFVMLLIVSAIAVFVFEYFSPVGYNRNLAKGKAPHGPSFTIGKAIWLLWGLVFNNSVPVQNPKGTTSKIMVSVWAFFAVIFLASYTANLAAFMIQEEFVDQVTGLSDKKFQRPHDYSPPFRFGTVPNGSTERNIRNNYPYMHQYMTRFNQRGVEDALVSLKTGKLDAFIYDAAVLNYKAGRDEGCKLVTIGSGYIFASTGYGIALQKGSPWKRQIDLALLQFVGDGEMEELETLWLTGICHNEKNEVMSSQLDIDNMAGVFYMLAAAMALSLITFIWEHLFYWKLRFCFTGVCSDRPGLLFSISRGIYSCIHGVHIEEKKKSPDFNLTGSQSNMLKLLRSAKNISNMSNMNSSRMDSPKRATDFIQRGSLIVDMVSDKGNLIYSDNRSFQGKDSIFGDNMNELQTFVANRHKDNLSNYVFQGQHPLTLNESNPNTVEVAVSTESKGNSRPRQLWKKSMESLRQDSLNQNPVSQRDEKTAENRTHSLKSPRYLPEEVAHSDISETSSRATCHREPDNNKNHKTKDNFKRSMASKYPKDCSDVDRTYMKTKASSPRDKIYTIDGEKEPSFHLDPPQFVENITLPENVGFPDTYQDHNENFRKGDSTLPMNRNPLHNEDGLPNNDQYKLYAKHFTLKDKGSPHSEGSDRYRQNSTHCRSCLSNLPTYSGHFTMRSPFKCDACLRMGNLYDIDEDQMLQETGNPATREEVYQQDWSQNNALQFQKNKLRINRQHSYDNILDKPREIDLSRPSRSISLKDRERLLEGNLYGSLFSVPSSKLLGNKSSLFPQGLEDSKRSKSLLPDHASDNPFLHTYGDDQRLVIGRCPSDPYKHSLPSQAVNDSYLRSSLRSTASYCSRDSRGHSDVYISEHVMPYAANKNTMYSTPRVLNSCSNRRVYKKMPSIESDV
Outline: (§2)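 Two-electrode voltage clamp of Xenopus oocytes expressing rat GluN1 with GluN2A, 2B, 2C or 2D. Holding potential −40 mV in recording solution (mM: 90 NaCl, 1 KCl, 0.5 BaCl2, 0.005 EDTA, 10 HEPES, pH 7.4, 23 °C). Compounds diluted from 20 mM DMSO stocks to 0.05–0.1% final DMSO. IC50 from a Hill fit to the averaged composite concentration–response curve, 5–24 oocytes from 2–4 frogs.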

[3] = target: Glutamate receptor ionotropic, NMDA 2B (Rattus norvegicus, UniProt P35439+Q00960); assay: Negative allosteric modulation of recombinant rat GluN2B receptor expressed in Xenopus laevis oocytes by two-electrode voltage clamp method; format: cell-based, Oocyte; outline: as §2
[4] = target: Glutamate receptor ionotropic, NMDA 2C (Rattus norvegicus, UniProt P35439+Q00961); assay: Negative allosteric modulation of recombinant rat GluN2C receptor expressed in Xenopus laevis oocytes by two-electrode voltage clamp method; format: cell-based, Oocyte; outline: as §2
Sequence of Glutamate receptor ionotropic, NMDA 2C (Q00961 whole entry, one chain of several): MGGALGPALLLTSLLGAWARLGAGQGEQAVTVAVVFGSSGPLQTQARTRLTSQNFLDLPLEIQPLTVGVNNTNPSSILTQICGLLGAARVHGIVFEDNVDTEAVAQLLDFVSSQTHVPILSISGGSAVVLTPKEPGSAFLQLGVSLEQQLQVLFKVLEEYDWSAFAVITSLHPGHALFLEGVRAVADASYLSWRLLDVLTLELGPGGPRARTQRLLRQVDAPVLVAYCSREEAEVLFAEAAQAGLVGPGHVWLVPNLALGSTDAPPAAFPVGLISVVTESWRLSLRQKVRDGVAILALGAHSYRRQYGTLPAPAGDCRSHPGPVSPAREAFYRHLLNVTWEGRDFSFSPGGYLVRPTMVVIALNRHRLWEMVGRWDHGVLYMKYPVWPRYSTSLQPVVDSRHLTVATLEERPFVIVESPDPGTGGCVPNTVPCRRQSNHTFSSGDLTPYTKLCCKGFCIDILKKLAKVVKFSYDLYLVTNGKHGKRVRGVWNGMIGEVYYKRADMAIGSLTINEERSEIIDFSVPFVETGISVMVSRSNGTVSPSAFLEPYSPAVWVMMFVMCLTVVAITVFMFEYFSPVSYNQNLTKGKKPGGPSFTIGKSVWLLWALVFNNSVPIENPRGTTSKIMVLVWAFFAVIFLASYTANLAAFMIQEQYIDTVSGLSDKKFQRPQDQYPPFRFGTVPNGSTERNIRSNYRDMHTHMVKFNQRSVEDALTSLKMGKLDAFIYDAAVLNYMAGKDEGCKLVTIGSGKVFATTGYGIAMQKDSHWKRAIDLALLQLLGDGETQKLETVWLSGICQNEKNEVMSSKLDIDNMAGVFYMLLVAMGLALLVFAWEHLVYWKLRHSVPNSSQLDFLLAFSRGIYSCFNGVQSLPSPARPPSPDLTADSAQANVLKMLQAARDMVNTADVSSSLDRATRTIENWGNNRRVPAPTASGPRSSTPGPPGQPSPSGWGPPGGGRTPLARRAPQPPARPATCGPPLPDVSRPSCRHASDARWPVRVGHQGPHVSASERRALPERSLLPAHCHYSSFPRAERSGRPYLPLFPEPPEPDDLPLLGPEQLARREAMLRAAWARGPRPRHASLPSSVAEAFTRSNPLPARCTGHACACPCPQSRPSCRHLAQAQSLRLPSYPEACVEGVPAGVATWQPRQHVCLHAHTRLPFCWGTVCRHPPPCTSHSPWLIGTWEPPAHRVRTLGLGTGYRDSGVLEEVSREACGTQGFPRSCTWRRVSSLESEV

[5] = target: Glutamate receptor ionotropic, NMDA 2D (Rattus norvegicus, UniProt P35439+Q62645); assay: Negative allosteric modulation of recombinant rat GluN2D receptor expressed in Xenopus laevis oocytes by two-electrode voltage clamp method; format: cell-based, Oocyte; outline: as §2
Sequence of Glutamate receptor ionotropic, NMDA 2D (Q62645 whole entry, one chain of several): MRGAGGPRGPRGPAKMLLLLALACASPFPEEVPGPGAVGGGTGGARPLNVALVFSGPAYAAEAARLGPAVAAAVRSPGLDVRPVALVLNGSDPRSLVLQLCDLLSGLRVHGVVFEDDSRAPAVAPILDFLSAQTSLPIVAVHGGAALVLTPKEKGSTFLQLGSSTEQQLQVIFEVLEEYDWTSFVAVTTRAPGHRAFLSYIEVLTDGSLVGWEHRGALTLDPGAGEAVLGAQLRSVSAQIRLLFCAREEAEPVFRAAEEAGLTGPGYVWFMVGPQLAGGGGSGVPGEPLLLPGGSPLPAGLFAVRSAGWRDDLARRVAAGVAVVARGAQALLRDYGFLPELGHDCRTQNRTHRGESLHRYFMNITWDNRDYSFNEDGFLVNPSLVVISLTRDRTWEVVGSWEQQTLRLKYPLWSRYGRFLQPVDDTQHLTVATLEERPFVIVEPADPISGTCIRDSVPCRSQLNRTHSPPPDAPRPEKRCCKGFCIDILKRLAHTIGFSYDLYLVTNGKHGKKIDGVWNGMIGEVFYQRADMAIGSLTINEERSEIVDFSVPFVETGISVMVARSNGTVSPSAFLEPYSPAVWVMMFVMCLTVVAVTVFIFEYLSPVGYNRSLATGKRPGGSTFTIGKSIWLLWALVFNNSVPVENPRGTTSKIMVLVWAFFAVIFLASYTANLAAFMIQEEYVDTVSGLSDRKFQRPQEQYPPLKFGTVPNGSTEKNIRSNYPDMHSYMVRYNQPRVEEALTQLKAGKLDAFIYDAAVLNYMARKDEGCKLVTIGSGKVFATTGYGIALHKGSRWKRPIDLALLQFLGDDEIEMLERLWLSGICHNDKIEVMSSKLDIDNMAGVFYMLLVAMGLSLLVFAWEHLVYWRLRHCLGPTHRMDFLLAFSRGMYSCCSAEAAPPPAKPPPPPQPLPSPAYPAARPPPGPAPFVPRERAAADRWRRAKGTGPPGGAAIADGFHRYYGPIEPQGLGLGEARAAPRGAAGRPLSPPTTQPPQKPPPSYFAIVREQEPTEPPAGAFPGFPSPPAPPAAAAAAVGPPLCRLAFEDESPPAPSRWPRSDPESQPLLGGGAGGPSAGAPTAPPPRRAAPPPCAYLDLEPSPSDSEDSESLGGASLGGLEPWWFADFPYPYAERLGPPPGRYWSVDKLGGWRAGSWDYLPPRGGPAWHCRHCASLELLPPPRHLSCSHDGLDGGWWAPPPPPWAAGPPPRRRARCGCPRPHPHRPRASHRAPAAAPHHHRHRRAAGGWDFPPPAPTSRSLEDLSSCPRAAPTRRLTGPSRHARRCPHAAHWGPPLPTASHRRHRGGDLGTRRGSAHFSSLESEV

Rattus norvegicus [6] = species on record: Rattus norvegicus; assay: Selectivity ratio of IC50 for recombinant rat GluN2A receptor to IC50 for recombinant rat GluN2D receptor; outline: as §1

SMILES | Ratio IC50 (Rattus norvegicus [1]) | IC50 [2] | IC50 [3] | IC50 [4] | IC50 [5] | Ratio IC50 (Rattus norvegicus [6])
O=C(O)CCC(=O)N1N=C(c2c(-c3ccc(Cl)cc3)c3ccccc3[nH]c2=O)CC1c1ccc(Br)cc1 (centres undefined) | 67 | 19 µM | 34 µM | 0.95 µM | 0.51 µM | 37
O=C(O)CCC(=O)N1N=C(c2c(-c3ccc(Br)cc3)c3ccccc3[nH]c2=O)CC1c1ccc(F)cc1 (centres undefined) | 26 | 34 µM | 75 µM | 3.8 µM | 2.9 µM | 12
O=C(O)CCC(=O)N1N=C(c2c(-c3ccc(Cl)cc3)c3ccccc3[nH]c2=O)CC1c1ccc(F)cc1 (centres undefined) | 26 | 47 µM | 90 µM | 4.1 µM | 3.4 µM | 14
O=C(O)CCC(=O)N1N=C(c2c(-c3ccc(F)cc3)c3ccccc3[nH]c2=O)CC1c1ccc(Cl)cc1 (centres undefined) | 98 | 21 µM | 57 µM | 1 µM | 0.58 µM | 36
O=C(O)CCC(=O)N1N=C(c2c(-c3cc(F)cc(F)c3)c3ccccc3[nH]c2=O)CC1c1ccc(Cl)cc1 (centres undefined) | 123 | 21 µM | 100 µM | 1.1 µM | 0.81 µM | 26
O=C(O)CCCN1N=C(c2c(-c3ccc(Cl)cc3)c3ccccc3[nH]c2=O)CC1c1ccc(Cl)cc1 (centres undefined) | 31 | 58 µM | 53 µM | – | – | 34
O=C(O)CCC(=O)N1N=C(c2c(-c3ccccc3)c3cc(Cl)ccc3[nH]c2=O)CC1c1ccc(C(F)(F)F)cc1 (centres undefined) | 13 | 80 µM | 54 µM | 5 µM | – | 20
COc1ccc(C2CC(c3c(O)nc4ccc(Cl)cc4c3-c3ccccc3)=NN2C(=O)CCC(=O)O)cc1 (centres undefined) | 9 | – | – | – | – | 9
O=C(O)CCC(=O)N1N=C(c2c(-c3ccccc3)c3cc(Cl)ccc3[nH]c2=O)CC1c1ccccc1 (centres undefined) | – | – | – | 86 µM | 88 µM | –
COc1ccc(C2CC(c3c(-c4ccccc4)c4cc(Cl)ccc4[nH]c3=O)=NN2C(=O)CCC(=O)O)cc1 (centres undefined) | – | 197 µM | 187 µM | 28 µM | 21 µM | –
O=C(O)CCC(=O)N1N=C(c2c(-c3ccc(Cl)cc3)c3ccccc3[nH]c2=O)C[C@H]1c1ccc(Cl)cc1 | 156 | 13 µM | 26 µM | 0.22 µM | – | 78

Second part, the compound after the results:

Ratio IC50 (Rattus norvegicus [1]) | IC50 [2] | IC50 [3] | IC50 [4] | IC50 [5] | Ratio IC50 (Rattus norvegicus [6]) | SMILES
19 | 5.5 µM | 13 µM | 0.78 µM | 0.7 µM | 8 | O=C(O)CCC(=O)N1N=C(c2c(-c3cc(Cl)cc(Cl)c3)c3ccccc3[nH]c2=O)CC1c1ccc(Cl)cc1 (centres undefined)
22 | 7.7 µM | 20 µM | 0.79 µM | 0.91 µM | 8 | O=C(O)CCC(=O)N1N=C(c2c(-c3ccc(Cl)c(Cl)c3)c3ccccc3[nH]c2=O)CC1c1ccc(Cl)cc1 (centres undefined)
59 | 13 µM | 23 µM | – | – | 33 | O=C(O)CCC(=O)N1N=C(c2c(-c3ccc(Br)cc3)c3ccccc3[nH]c2=O)CC1c1ccc(Br)cc1 (centres undefined)
53 | 12 µM | 28 µM | 0.91 µM | 0.53 µM | 23 | O=C(O)CCC(=O)N1N=C(c2c(-c3ccc(Cl)c(F)c3)c3ccccc3[nH]c2=O)CC1c1ccc(Cl)cc1 (centres undefined)
30 | 12 µM | 17 µM | 1 µM | 0.57 µM | 21 | O=C(O)/C=C\C(=O)N1N=C(c2c(-c3ccc(Br)cc3)c3ccccc3[nH]c2=O)CC1c1ccc(Cl)cc1 (centres undefined)
– | 10 µM | 23 µM | 0.56 µM | 0.29 µM | – | O=C(O)CCC(=O)N1N=C(c2c(-c3ccc(Br)cc3)c3ccccc3[nH]c2=O)CC1c1ccc(Cl)cc1 (centres undefined)
